ChEMBL document CHEMBL3763041, “Design and synthesis of new imidazo[1,2-a]pyridine and imidazo[1,2-a]pyrazine derivatives with antiproliferative activity against melanoma cells” (Eur J Med Chem, 2016)
pIC50: −log10 of the molar value.

Key:
[1] = Antiproliferative activity against human PC9 cells after 72 hrs by CellTiter-Glo assay; format: functional, cell-based; details: PC-9, 72 h
[2] = test system: A549; test: Antiproliferative activity against human A549 cells after 72 hrs by CellTiter-Glo assay; format: functional, cell-based; details: A549, 72 h
[3] = Antiproliferative activity against human HKE3 cells after 72 hrs by CellTiter-Glo assay; format: functional, cell-based; details: HKE3, 72 h
[4] = Antiproliferative activity against human HCT116 cells after 72 hrs by CellTiter-Glo assay; format: functional, cell-based; details: HCT-116, 72 h
[5] = target: Serine/threonine-protein kinase B-raf (Homo sapiens, UniProt P15056); test: Inhibition of wild-type B-Raf (unknown origin) using MEK1 K97M as substrate preincubated for 90 mins followed by substrate addition measured after 1 hr by fluorescence polarization assay
Serine/threonine-protein kinase B-raf (Homo sapiens, UniProt P15056), sequence (P15056 whole entry): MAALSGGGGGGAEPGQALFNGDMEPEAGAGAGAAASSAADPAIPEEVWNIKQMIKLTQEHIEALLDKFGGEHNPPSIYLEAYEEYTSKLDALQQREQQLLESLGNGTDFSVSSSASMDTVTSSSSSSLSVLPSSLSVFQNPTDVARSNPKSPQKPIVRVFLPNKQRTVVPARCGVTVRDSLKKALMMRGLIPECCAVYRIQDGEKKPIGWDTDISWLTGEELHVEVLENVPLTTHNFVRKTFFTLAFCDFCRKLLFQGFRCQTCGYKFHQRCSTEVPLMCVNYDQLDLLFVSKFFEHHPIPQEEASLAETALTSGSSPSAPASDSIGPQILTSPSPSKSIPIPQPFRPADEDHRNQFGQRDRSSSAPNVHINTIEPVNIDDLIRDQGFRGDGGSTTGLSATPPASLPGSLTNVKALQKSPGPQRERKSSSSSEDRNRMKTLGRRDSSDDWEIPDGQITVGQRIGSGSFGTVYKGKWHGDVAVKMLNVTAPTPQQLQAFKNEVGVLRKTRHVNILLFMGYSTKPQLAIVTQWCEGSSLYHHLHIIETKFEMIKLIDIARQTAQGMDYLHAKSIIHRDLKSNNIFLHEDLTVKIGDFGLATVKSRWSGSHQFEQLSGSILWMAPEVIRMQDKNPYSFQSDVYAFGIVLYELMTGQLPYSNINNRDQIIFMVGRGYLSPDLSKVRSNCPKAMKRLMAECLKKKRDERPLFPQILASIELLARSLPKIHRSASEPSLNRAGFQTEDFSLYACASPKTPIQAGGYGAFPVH
Outline: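 After ATP-containing solution was added, the reaction ran 1 h at room temperature. It was stopped with ADP detection mix (EDTA, ADP² antibody, 3 nM ADP Alexa633 tracer).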

[6] = Antiproliferative activity against human A375P cells expressing BRAF V600E mutant after 72 hrs by CellTiter-Glo assay; format: functional, cell-based
[7] = Antiproliferative activity against human PC-9ER cells after 72 hrs by CellTiter-Glo assay; format: functional, cell-based
[8] = target: Serine/threonine-protein kinase B-raf (Homo sapiens, UniProt P15056, V600E); test: Inhibition of B-Raf V600E mutant (unknown origin) using MEK1 K97M as substrate preincubated for 90 mins followed by substrate addition measured after 1 hr by fluorescence polarization assay
Serine/threonine-protein kinase B-raf (Homo sapiens, UniProt P15056, V600E), sequence (P15056 2-766 V600E limits assumed): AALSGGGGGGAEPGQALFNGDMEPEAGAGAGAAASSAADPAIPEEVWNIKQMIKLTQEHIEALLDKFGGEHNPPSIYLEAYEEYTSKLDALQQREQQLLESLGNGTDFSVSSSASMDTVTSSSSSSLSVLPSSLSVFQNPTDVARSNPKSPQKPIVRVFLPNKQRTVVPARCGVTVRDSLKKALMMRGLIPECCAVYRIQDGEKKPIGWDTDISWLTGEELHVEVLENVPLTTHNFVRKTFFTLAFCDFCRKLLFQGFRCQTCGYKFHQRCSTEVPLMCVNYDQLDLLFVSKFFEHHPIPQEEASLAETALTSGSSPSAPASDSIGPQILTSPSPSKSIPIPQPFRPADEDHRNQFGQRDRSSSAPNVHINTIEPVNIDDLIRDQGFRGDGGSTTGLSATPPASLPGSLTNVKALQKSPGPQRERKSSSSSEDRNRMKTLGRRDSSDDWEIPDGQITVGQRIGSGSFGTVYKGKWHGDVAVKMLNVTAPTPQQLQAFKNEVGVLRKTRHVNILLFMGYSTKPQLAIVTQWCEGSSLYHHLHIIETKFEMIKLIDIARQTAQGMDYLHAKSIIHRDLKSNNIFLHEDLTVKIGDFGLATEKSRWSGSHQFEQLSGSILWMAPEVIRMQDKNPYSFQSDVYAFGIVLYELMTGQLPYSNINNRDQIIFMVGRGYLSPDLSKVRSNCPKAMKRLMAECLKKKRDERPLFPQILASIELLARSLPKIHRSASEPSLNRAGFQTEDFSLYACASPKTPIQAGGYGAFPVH
Outline: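 Reactions used 30 nM B-Raf(V600E) enzyme with MEK1 K97M substrate. Kinase reaction ran 1 h at room temperature after ATP-containing solution was added. It was stopped with ADP detection mix (20 mM HEPES pH 7.5, 40 mM EDTA, 10 mM MgCl₂, 0.02% Brij 35, ADP² antibody, 3 nM ADP Alexa633 tracer).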

[9] = test system: NCI-H358; test: Antiproliferative activity against human NCI-H358 cells after 72 hrs by CellTiter-Glo assay; format: functional, cell-based; details: NCI-H358, 72 h

O=C(Nc1cccc(-c2cnc3c(NC(=O)c4cc(Cl)cc(Cl)c4)nccn23)c1)c1ccc(Cl)c(C(F)(F)F)c1
pIC50 [1]: 5.44 | pIC50 [2]: 5.49 | pIC50 [3]: 6.08 | pIC50 [4]: 5.74 | pIC50 [5]: < 4.90 | pIC50 [6]: 7.40 | pIC50 [7]: 5.44 | pIC50 [8]: < 4.90 | pIC50 [9]: 5.38

O=C(Nc1cccc(-c2cnc3c(NC(=O)c4cc(C(F)(F)F)cc(C(F)(F)F)c4)nccn23)c1)Nc1ccc(Cl)c(C(F)(F)F)c1
pIC50 [1]: 4.94 | pIC50 [2]: 4.98 | pIC50 [3]: 5.20 | pIC50 [4]: 5.27 | pIC50 [5]: < 4.90 | pIC50 [6]: 8.00 | pIC50 [7]: 4.84 | pIC50 [8]: < 4.90 | pIC50 [9]: 5.12

O=C(Nc1cccc(-c2cnc3c(NC(=O)c4cc(Cl)cc(Cl)c4)nccn23)c1)Nc1ccc(Cl)c(C(F)(F)F)c1
pIC50 [1]: 4.94 | pIC50 [2]: 5.07 | pIC50 [3]: 5.00 | pIC50 [4]: 5.02 | pIC50 [5]: < 4.90 | pIC50 [6]: 7.52 | pIC50 [7]: 5.10 | pIC50 [8]: < 4.90 | pIC50 [9]: 5.07

O=C(Nc1cccc(-c2cnc3c(NC(=O)c4cc(Cl)cc(Cl)c4)nccn23)c1)Nc1ccc(F)cc1F
pIC50 [1]: 5.56 | pIC50 [2]: 5.58 | pIC50 [3]: 6.21 | pIC50 [4]: 6.06 | pIC50 [5]: < 4.90 | pIC50 [6]: 7.22 | pIC50 [7]: 5.59 | pIC50 [8]: < 4.90 | pIC50 [9]: 5.38

Nc1nccn2c(-c3cccc(NC(=O)c4cc(Cl)c(F)c(Cl)c4)c3)cnc12
pIC50 [6]: 5.39

Cc1ccc(C(=O)Nc2nccn3c(-c4cccc(NC(=O)c5ccc(Cl)c(C(F)(F)F)c5)c4)cnc23)cc1Cl
pIC50 [6]: 5.55

O=C(Nc1cccc(-c2cnc3c(NC(=O)c4ccc(OC(F)(F)F)cc4)nccn23)c1)Nc1ccc(F)cc1F
pIC50 [6]: 5.42

Cc1ccc(C)c(C(=O)Nc2cccc(-c3cnc4c(N)nccn34)c2)c1
pIC50 [6]: 5.56

Cc1ccc(C(=O)Nc2nccn3c(-c4cccc(NC(=O)Nc5ccc(Cl)c(C(F)(F)F)c5)c4)cnc23)cc1Cl
pIC50 [6]: 5.94

O=C(Nc1cccc(-c2cnc3c(NC(=O)c4ccc(F)c(C(F)(F)F)c4)nccn23)c1)Nc1ccc(Cl)c(C(F)(F)F)c1
pIC50 [5]: < 4.90 | pIC50 [6]: 7.22 | pIC50 [8]: 5.30

Nc1nccn2c(-c3cccc(NC(=O)c4cccc(OC(F)(F)F)c4)c3)cnc12
pIC50 [6]: 4.86

Nc1nccn2c(-c3cccc(NC(=O)c4cc(C(F)(F)F)cc(C(F)(F)F)c4)c3)cnc12
pIC50 [6]: 5.08

Nc1nccn2c(-c3cccc(NC(=O)c4cccc(C(F)(F)F)c4)c3)cnc12
pIC50 [6]: 5.68

O=C(Nc1cccc(-c2cnc3c(NC(=O)c4cc(C(F)(F)F)cc(C(F)(F)F)c4)nccn23)c1)c1ccc(Cl)c(C(F)(F)F)c1
pIC50 [6]: 6.26

O=C(Nc1cccc(-c2cnc3c(NC(=O)c4ccc(C(F)(F)F)cc4)nccn23)c1)c1ccc(F)c(Cl)c1
pIC50 [6]: 6.25

COc1cc(C(=O)Nc2cccc(-c3cnc4c(N)nccn34)c2)cc(OC)c1OC
pIC50 [6]: 5.81

O=C(Nc1cccc(-c2cnc3c(NC(=O)c4ccc(Cl)c(C(F)(F)F)c4)nccn23)c1)c1ccc(F)c(Cl)c1
pIC50 [6]: 5.97

O=C(Nc1cccc(-c2cnc3c(NC(=O)c4ccccc4)cccn23)c1)c1ccc(F)c(Cl)c1
pIC50 [6]: 5.09

Nc1nccn2c(-c3cccc(NC(=O)Nc4cc(C(F)(F)F)cc(C(F)(F)F)c4)c3)cnc12
pIC50 [6]: 5.04

O=C(Nc1cccc(-c2cnc3c(NC(=O)c4ccccc4)nccn23)c1)c1ccc(F)c(Cl)c1
pIC50 [6]: 5.94

Nc1nccn2c(-c3cccc(NC(=O)c4ccc(C(F)(F)F)cc4)c3)cnc12
pIC50 [6]: 5.15

O=C(Nc1cccc(-c2cnc3c(NC(=O)c4cccc(C(F)(F)F)c4)nccn23)c1)c1ccc(F)c(Cl)c1
pIC50 [6]: 5.97

O=C(Nc1cccc(-c2cnc3c(NC(=O)c4cc(Cl)c(F)c(Cl)c4)nccn23)c1)Nc1ccc(F)cc1F
pIC50 [6]: 6.41

Nc1nccn2c(-c3cccc(NC(=O)c4ccc(F)cc4F)c3)cnc12
pIC50 [6]: 5.14

O=C(Nc1cccc(-c2cnc3c(NC(=O)c4ccccc4)nccn23)c1)Nc1ccc(F)cc1F
pIC50 [6]: 5.70

O=C(Nc1cccc(-c2cnc3c(NC(=O)c4ccccc4)nccn23)c1)Nc1ccc(Cl)c(C(F)(F)F)c1
pIC50 [6]: 5.85

O=C(Nc1cccc(-c2cnc3c(NC(=O)c4ccc(Cl)c(C(F)(F)F)c4)nccn23)c1)Nc1ccc(F)cc1F
pIC50 [6]: 6.10

O=C(Nc1cccc(-c2cnc3c(NC(=O)c4cc(F)cc(F)c4)nccn23)c1)Nc1ccc(F)cc1F
pIC50 [6]: 5.24

O=C(Nc1cccc(-c2cnc3c(NC(=O)c4cccc(OC(F)(F)F)c4)nccn23)c1)c1ccc(F)c(Cl)c1
pIC50 [6]: 5.82

O=C(Nc1cccc(-c2cnc3c(NC(=O)c4cc(Cl)c(F)c(Cl)c4)nccn23)c1)c1ccc(F)c(Cl)c1
pIC50 [6]: 5.89

Cc1cc(C)cc(C(=O)Nc2cccc(-c3cnc4c(NC(=O)c5ccccc5)cccn34)c2)c1
pIC50 [6]: < 4.52
